ChEMBL document CHEMBL5032505, “Design, Synthesis, and Activity Evaluation of Stereoconfigured Tartarate Derivatives as Potential Anti-inflammatory Agents In Vitro and In Vivo” (J Med Chem, 2021)
Calls of active or inactive are those of the source. The calls are words filed in the database; no cut-off is given here.

How the values were obtained:
[1] = Inhibition of soybean LOX using arachidonic acid as substrate incubated for 5 mins; set-up: species or system Glycine max
How it was run: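 Soybean lipoxygenase in assay buffer, compounds at 10⁻⁴–10⁻⁸ M from DMSO stocks, triplicate. Reaction started with arachidonic acid and shaken 5 min. Chromogen added, shaken 5 min more, absorbance read at 490 nm. Blanks were buffer + AA. % inhibition computed with chromogen extinction coefficient 9.47 mM⁻¹.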

[2] = test system: Mus musculus; assay: Analgesic activity in Swiss albino mouse assessed as inhibition of acetic acid-induced writhing at 5 mg/kg, ip preincubated for 30 mins with L-arginine followed by compound addition for 30 mins prior to acetic acid challenge and measured after 30 mins; assay type: functional, organism-based; conditions: time 60.0 min
[3] = Half life in Swiss albino mouse at 10 mg/kg, ip measured upto 24 hrs by LC-MS analysis; assay type: ADME, organism-based; conditions: in vivo
How it was run: (§1)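 Swiss albino mice (25−35 g), either sex, 10 groups of three. 10 mg/kg suspended in 0.1% CMC, given i.p. Ketamine anaesthesia (50 mg/kg i.p.). Jugular vein blood taken at 30, 45, 60 min and 2, 3, 4, 6, 8, 11, 24 h into heparinised tubes, triplicate samples per time point.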

[4] = test system: Mus musculus; assay: Sedative activity in Swiss albino mouse at 300 mg/kg, po after 2 hrs; assay type: ADME, organism-based; conditions: in vivo
How it was run: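 Acute oral toxicity in Swiss albino mice fasted 4 h, three per group, vehicle control group alongside. Single 300 mg/kg oral dose, continuous observation for 4 h, then periodic checks over 14 days.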

[5] = Cmax in Swiss albino mouse at 10 mg/kg, ip measured upto 24 hrs by LC-MS analysis; assay type: ADME, organism-based; set-up: route intraperitoneal, dose 10 mg/kg, time <=24; conditions: in vivo; how it was run: as §1
[6] = test system: Mus musculus; assay: Antiinflammatory activity against Swiss albino mouse assessed as reduction in carragenan-induced paw edema at 0.5 mg/kg treated 30 mins prior to carrageenan challenge and measured upto 360 mins relative to control; assay type: functional; set-up: scale not given: the % may be the effect or the level left; conditions: time 390 min, 6.5 h
How it was run: (§2)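 100 μL freshly prepared 1% carrageenan injected into the subplantar hind paw, with indomethacin (10 mg/kg) or test compound given 30 min before. Dose–response arm used 0.5, 2.5, 5, 10, 20 mg/kg. Six animals per group. Paw thickness (mm) read at 15, 30, 60, 120, 180, 240, 300, 360 min. Result expressed as % decrease versus control.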

[7] = molecular target: T1, Prostaglandin G/H synthase 2 (Homo sapiens) (UniProt P35354)
T1 sequence (whole entry): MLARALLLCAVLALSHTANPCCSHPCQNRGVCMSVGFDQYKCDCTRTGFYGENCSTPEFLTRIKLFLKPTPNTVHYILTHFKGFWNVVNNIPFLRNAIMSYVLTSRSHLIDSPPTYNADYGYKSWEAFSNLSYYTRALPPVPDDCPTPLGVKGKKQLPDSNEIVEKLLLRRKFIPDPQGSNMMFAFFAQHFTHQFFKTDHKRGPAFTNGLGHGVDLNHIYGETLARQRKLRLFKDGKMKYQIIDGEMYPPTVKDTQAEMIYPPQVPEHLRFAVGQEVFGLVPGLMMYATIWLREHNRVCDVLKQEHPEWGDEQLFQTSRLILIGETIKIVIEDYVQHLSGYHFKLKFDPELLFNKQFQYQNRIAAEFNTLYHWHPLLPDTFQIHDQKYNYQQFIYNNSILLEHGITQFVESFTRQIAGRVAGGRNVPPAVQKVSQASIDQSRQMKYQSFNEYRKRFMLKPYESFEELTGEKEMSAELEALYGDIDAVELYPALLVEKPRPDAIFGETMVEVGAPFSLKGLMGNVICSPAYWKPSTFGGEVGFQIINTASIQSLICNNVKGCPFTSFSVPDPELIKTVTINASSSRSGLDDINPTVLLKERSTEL

[8] = molecular target: T2, Albumin (Homo sapiens, UniProt P02768); assay: Binding affinity to HSA assessed as change in entropy by isothermal titration calorimetry
How it was run: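 Isothermal titration calorimetry at 25 °C. Ligand at 100 μM in DMSO:0.1 M Tris buffer (1:9), loaded in the syringe and stirred at 500 rpm. HSA (0.05 g per mL Tris buffer) placed in the sample cell. Forty 1 μL injections at 120 s intervals. Heats corrected with control titrations: ligand into buffer, and buffer into protein. Binding parameters fitted with a single-site model (Q = nΘMtΔHVo).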

[9] = molecular target: T3, Prostaglandin G/H synthase 1 (Ovis aries) (UniProt P05979)
T3 sequence (whole entry): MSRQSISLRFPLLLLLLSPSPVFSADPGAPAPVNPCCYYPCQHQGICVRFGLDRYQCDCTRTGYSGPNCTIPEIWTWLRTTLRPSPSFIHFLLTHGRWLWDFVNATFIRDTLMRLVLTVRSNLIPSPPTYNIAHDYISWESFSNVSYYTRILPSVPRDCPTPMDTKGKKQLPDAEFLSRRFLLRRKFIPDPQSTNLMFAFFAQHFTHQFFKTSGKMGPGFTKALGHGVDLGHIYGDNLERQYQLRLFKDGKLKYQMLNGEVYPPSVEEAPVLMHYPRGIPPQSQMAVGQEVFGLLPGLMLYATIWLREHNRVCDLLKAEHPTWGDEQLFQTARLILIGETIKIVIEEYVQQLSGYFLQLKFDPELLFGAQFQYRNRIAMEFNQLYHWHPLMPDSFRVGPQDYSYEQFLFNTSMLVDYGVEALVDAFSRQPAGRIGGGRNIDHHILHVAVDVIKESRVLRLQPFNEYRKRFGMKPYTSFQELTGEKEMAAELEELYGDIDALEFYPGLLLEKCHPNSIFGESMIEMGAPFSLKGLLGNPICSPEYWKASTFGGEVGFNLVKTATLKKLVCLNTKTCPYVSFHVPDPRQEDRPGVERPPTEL

[10] = AUC (0 to t) in Swiss albino mouse at 10 mg/kg, ip measured upto 24 hrs by LC-MS analysis; assay type: ADME, organism-based; set-up: route intraperitoneal, dose 10 mg/kg, time <=24; conditions: in vivo; how it was run: as §1
[11] = molecular target: T1, Prostaglandin G/H synthase 2 (Homo sapiens); remark: listed apart in the source
[12] = test system: Glycine max
[13] = test system: Mus musculus; assay: Antiinflammatory activity against Swiss albino mouse assessed as reduction in carragenan-induced paw edema at 2.5 mg/kg treated 30 mins prior to carrageenan challenge and measured upto 360 mins relative to control; assay type: functional; set-up: scale not given: the % may be the effect or the level left; conditions: time 390 min, 6.5 h; how it was run: as §2
[14] = molecular target: T2, Albumin; assay: Binding affinity to HSA assessed as association constant at equilibrium by isothermal titration calorimetry
[15] = test system: Mus musculus; assay: Antiinflammatory activity against Swiss albino mouse assessed as reduction in carragenan-induced paw edema at 10 mg/kg treated 30 mins prior to carrageenan challenge and measured upto 360 mins relative to control; assay type: functional; set-up: scale not given: the % may be the effect or the level left; conditions: time 390 min, 6.5 h; how it was run: as §2
[16] = molecular target: T2, Albumin; assay: Binding affinity to HSA assessed as change in enthalpy by isothermal titration calorimetry
[17] = test system: Mus musculus; assay: Antiinflammatory activity against Swiss albino mouse assessed as reduction in carragenan-induced paw edema at 20 mg/kg treated 30 mins prior to carrageenan challenge and measured upto 360 mins relative to control; assay type: functional; set-up: scale not given: the % may be the effect or the level left; conditions: time 390 min, 6.5 h; how it was run: as §2
[18] = test system: Glycine max; remark: listed apart in the source

T2 sequence (P02768 whole entry): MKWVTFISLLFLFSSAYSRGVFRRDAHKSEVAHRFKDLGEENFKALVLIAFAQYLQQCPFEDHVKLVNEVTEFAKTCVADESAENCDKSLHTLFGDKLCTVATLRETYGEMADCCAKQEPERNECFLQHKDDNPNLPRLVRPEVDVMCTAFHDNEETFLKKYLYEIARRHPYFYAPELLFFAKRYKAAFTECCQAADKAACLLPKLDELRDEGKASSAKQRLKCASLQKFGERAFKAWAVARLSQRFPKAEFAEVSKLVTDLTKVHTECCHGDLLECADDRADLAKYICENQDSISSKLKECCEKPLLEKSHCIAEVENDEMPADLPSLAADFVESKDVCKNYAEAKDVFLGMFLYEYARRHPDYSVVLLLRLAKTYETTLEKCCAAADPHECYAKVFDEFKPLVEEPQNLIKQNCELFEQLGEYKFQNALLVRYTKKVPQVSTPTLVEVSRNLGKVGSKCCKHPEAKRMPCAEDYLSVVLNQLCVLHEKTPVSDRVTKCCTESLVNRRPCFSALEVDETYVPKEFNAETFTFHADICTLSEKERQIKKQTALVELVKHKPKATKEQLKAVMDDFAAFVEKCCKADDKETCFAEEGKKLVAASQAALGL

O=C(O)Cn1nncc1CO[C@@H](C(=O)O)[C@@H](OCc1cnnn1CC(=O)O)C(=O)O
IC50 [1]: 7 nM | Activity [2]: Active | half-life [3]: 8.74 h | Activity [4]: Non-Toxic | Cmax [5]: 26000 ng/mL | Activity [6]: 2% | Ka [7]: 6.07 10^5/M | TdeltaS [8]: -258 kcal/mol | deltaG [9]: -5.02 kcal/mol | AUC(0-t) at 24 h [10]: 241 µg·h/mL | TdeltaS [11]: -2.57 kcal/mol | deltaH [12]: -9.99 kcal/mol | Activity [13]: 5.4% | Ka [14]: 11800 M⁻¹ | Activity [15]: 36.5% | deltaH [16]: -264 kcal/mol | Activity [17]: 38.5% | Ka [18]: 1.33 10^5/M
